Assay outcomes (PubChem BioAssay)
CHOP inhibitor = inhibitors of CHOP induction in ER stress response; CHO-K1 CHOP-promoter luciferase, tunicamycin-induced, 15-18 h; inhibition, % at 10 µM; 220,000 tested, 3.8% active;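 active means compounds that reduced the stress-induced luciferase reporter signal by more than about 70% of percent inhibition, limit read from the data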;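 further: 0% = tunicamycin plus vehicle and 100% = wells without tunicamycin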
CSC inhib = blocks cancer stem cells. cancer stem cell-like cells viability, luminescence. inhibition, % at 7.5 µM. 300,000 tested, 1.1% active. AID 2717; in the data active means inhibition above about 75%; inconclusive means no clear call, values can overlap the other calls; tested in HMLE shEcad cells
NR3A LBD binder = modulators (binders) of human NR3A ligand-binding domain | NR3A LBD differential scanning fluorimetry, Tm shift; 0% = protein alone, 100% = glycine-bound protein | Tm shift relative to glycine control, % at 25 µM | 340,000 tested, 2.5% active | AID 1259313;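 active means melting temperature shift of at least 10% of the positive control shift, at one fixed dose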
PREPL inh = human PREPL enzyme inhibition; 320,000 tested, 0.68% active; Q4J6C6; recombinant PREPL, fluorescence polarization activity-based probe; inhibition, % at 5.96 µM; in the data active means inhibition above about 43%;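 further: 0% = enzyme with DMSO and 100% = wells lacking enzyme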
Target sequence (Q4J6C6 whole entry, looked up): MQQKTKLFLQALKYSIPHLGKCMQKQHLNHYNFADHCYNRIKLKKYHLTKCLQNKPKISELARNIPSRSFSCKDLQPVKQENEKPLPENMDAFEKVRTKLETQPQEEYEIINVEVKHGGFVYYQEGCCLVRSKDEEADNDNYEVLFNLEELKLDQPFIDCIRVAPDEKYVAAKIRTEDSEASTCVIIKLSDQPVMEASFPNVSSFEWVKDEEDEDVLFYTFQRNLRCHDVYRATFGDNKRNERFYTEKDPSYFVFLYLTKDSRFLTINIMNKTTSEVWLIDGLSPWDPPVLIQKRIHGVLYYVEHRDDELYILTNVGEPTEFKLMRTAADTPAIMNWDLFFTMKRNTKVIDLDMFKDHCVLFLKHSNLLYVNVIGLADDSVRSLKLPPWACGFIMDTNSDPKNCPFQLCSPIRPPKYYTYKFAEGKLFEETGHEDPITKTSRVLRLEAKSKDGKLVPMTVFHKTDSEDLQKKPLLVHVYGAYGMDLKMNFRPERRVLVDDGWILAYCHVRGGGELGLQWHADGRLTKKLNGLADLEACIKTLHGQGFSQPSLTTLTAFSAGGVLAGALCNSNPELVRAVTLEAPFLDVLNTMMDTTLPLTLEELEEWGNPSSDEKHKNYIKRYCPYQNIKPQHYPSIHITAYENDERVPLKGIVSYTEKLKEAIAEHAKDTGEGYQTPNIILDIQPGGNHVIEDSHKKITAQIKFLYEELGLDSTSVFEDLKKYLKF
T cruzi inh = T. cruzi replication inhibition; inhibition, % (no concentration beside the values); 300,000 tested, 1.4% active; T. cruzi beta-gal in NIH3T3, luminescence, 90 h;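 active means mean inhibition across valid replicates above about 55%, limit read from the data; inconclusive means mean below that limit but half or more replicates reach it; inactive means mean below it, under half of replicates reach it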;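 further: signal also drops with host cell toxicity which is not excluded here; 0% = plate median of DMSO wells and 100% = zero luminescence signal; higher percent means less beta-gal luminescence so fewer parasites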
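Assay system: NIH/3T3 fibroblasts plus reporter T. cruzi. Amount: NIH/3T3 cells, 5,000 per well. Buffer or medium: DMEM, 2% fetal bovine serum. Doses: compound pinned at 50 nL/well, DMSO. Schedule: ≥90 h infection period, 3 h prior cell attachment. Signal: luminescent β-galactosidase signal after 60 min lysis. Read-out: parasite load inhibition, %.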
Beta cell apopt = beta cell apoptosis inhibition; protection from apoptosis, % (concentration not given with the values); 300,000 tested, 0.8% active; INS-1E cytokine-induced death, ATP luminescence, 48 h; percent of positive-control rescue, neutral wells zero;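 active means Every replicate reaches about 75%, or at least half do and their mean reaches it too, limit read from the data; inconclusive means At least half of replicates reach the limit but their mean does not; inactive means Under half of replicates reach the limit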;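 further: 0% = cytokine-treated negative control wells and 100% = positive control rescue; higher means more ATP so stronger rescue from cytokine killing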
The depositor's hits bear a star; ? = inconclusive; . = no result shown. Shown are actives, neighbours in structure and some others; about 6.7% of the full set was active somewhere.

SMILES | CHOP inhibitor | CSC inhib | NR3A LBD binder | PREPL inh | T cruzi inh | Beta cell apopt
CC(NC(=O)COC(=O)COc1cccc2c1OC(C)(C)C2)c1ccccc1 (stereo unspecified) | . | -6.6 | 1.6 | 2.6 | -8.4 | .
COc1ccc(C(=O)CN2C(=O)NC3(CCCCCC3)C2=O)cc1 | . | -24.4 | -1.1 | 3.6 | 14.2 | -0.9
O=C(Cc1ccc(Cl)cc1)SCc1ccccc1 | . | 4.6 | -0.1 | 13.7 | . | 0.3
O/N=C/c1cc(Br)cc(Br)c1OCc1ccccc1 | 91.7* | 3.6 | -11.8 | -23.0 | -1.1 | -3.8
c1cc2c3c(cccc3c1)NC1(CCCCC1)N2 | 13.3 | . | 5.8 | 20.0 | 36.4 | .
CC1S/C(=N/N=C/c2cccs2)NC1=O (stereo unspecified) | 2.8 | -15.9 | -2.4 | -0.2 | -1.6 | .
COc1ccccc1-c1nc2s/c(=C\c3cccs3)c(=O)n2n1 | 83.4* | -0.8 | 5.5 | -3.0 | 4.1 | -10.3
CCSc1nc2nccnc2c(=O)[nH]1 | . | . | -0.6 | . | . | .
Cn1cc(-c2nnnn2-c2cccc(C(F)(F)F)c2)c(C(F)(F)F)n1 | 20.9 | 6.8 | 3.2 | 5.3 | -13.5 | 0.0
C[C@H](CO)N1C[C@H](C)[C@@H](CN(C)Cc2ccc(Cl)c(Cl)c2)Oc2c(NC(=O)CCC(F)(F)F)cccc2C1=O | . | . | -11.4 | 24.2 | . | 7.1
CCC(C)c1ccc(NC(=S)N2CCN(C(=O)C3CCCO3)CC2)cc1 (stereo unspecified) | . | -21.7 | -3.3 | 9.8 | -3.7 | -9.2
Cc1ccccc1C1c2[nH]c3ccccc3c2CCN1Cc1cccn1-c1ncccn1 (stereo unspecified) | 12.0 | . | -2.2 | 5.7 | 55.0* | -1.1
O=C(C1CCCN(Cc2cccc(Cl)c2)C1)N1CCCCC1 (stereo unspecified) | . | -8.5 | 2.7 | . | 66.0* | -1.8
COc1cc(NS(=O)(=O)c2ccc(Nc3nc(-c4ccccc4)cs3)cc2)nc(OC)n1 | 90.2* | 53.7 | 26.7* | 10.2 | -3.4 | 0.4
O=C(CN1CCN(C(=O)N2CCOCC2)CC1)Nc1cc(Cl)ccc1Cl | . | -12.0 | -1.7 | 12.5 | -0.5 | -10.9
CCc1ccc(OCCOCCN2CCN(C)CC2)cc1 | . | 58.0 | -7.6 | -5.5 | 43.6 | -2.3
O=C(NC(=S)Nc1nc2ccc(F)cc2s1)c1ccco1 | -37.5 | -7.7 | -6.4 | -0.8 | -11.3 | -4.4
Cc1ccccc1/C=N\NC(=O)c1csnn1 | -21.4 | 7.4 | 4.2 | 9.4 | -1.6 | -4.4
O=S(=O)(NCC(c1cccnc1)N1CCN(Cc2ccccc2)CC1)c1ccccc1 (stereo unspecified) | -11.1 | -11.2 | -2.9 | 19.1 | 62.2* | -1.2
CC(C)c1ccc(S(=O)(=O)/N=C2\C=C(NS(=O)(=O)c3ccccc3)C(=O)c3ccccc32)cc1 | . | -9.3 | 1.3 | 9.2 | -7.6 | .
COc1ccc(C(=O)C2CCCN(Cc3ccc4nonc4c3)C2)c(OC)c1 (stereo unspecified) | 13.2 | 1.5 | 0.1 | -13.1 | 69.7* | -1.5
Cc1ccc2nc(N(CCCN(C)C)C(=O)c3ccc(S(=O)(=O)N(C)C)cc3)sc2c1 | 10.6 | -4.6 | -2.4 | 3.6 | 52.7 | 1.8
CCCCSC1(SCCCC)N=C(N)C2(C#N)C(c3ccccc3)NC(C)=C(C)C12C#N (stereo unspecified) | 75.6* | 4.9 | -3.9 | 14.8 | -6.6 | -7.6
NC(=S)N/N=C/c1ccccc1OCc1cccc(Cl)c1 | -2.4 | -0.8 | 1.5 | -4.4 | 61.6* | 24.9
CCOC(=O)c1c(-c2ccccc2)csc1NC(=S)NC | 92.6* | -1.3 | -7.1 | 4.6 | 6.0 | 3.9
SMILES | CHOP inhibitor | CSC inhib | NR3A LBD binder | PREPL inh | T cruzi inh | Beta cell apopt
COc1ccc([N+](=O)[O-])cc1NC(=O)C(C)Sc1nc(-c2ccccc2)cs1 (stereo unspecified) | 8.7 | 13.6 | -4.3 | 9.6 | 15.9 | 13.8
COc1cc(/C=C/c2nc3ccccc3c(=O)[nH]2)cc(Cl)c1O | . | -9.2 | 26.8* | 2.6 | -13.9 | -3.9
Cc1ccc(Cn2ncc3c(N4CCN(c5ccccc5C)CC4)ncnc32)cc1 | 50.8 | 47.7 | -0.2 | 7.5 | 59.4* | 2.1
Clc1cccc(Cl)c1CNCCCSc1ncccn1 | . | 12.2 | 0.4 | -8.6 | 31.2 | -5.4
COc1cc(S(=O)(=O)NC2CCCCC2)c(C)cc1C | 11.4 | . | -0.9 | 9.4 | 1.9 | 1.1
COc1ccc(C(=O)CSc2nnc(-c3ccc(C)cc3)o2)cc1 | 3.6 | -22.2 | -2.4 | -9.6 | -12.5 | 5.0
CC(C)Cn1c(N)c(C(=O)COC(=O)CCc2nc3ccccc3s2)c(=O)n(C)c1=O | 41.4 | -6.2 | -1.6 | 40.2 | -11.3 | -3.5
O=C(COc1ccccc1)Nc1ccc([N+](=O)[O-])cc1 | 17.5 | 0.5 | -1.8 | 4.0 | 3.5 | -2.9
O=[N+]([O-])c1cccc(Cl)c1NCCNc1ncc(C(F)(F)F)cc1Cl | 78.8* | -0.9 | -5.7 | 17.1 | 25.2 | 4.0
Nc1nonc1-n1nnc(C(=O)N/N=C/c2ccc(OCc3ccccc3F)cc2)c1CN1CCCCC1 | . | -9.0 | 15.7* | 7.8 | 2.1 | 11.6
CNc1ccc(/C=C(\CCC(=O)O)c2nc3ccccc3s2)cc1[N+](=O)[O-] | 28.6 | 12.9 | 24.5* | 24.1 | 8.0 | 5.6
CC(NC1c2ccccc2-c2ccccc21)c1ccccc1 (stereo unspecified) | . | 2.8 | 1.4 | 6.2 | 0.6 | -6.5
CCCCCCc1ccc(N2C[C@H](CCCCC)[C@@H](CC(=O)NCc3ccc(OC)cc3)C2=O)cc1 | . | 66.7 | -3.5 | -0.2 | 30.2 | 18.1
O=c1c2c([nH]c3ccccc13)CCCC2 | 0.9 | -6.4 | 0.8 | 4.3 | 8.3 | 0.5
Cc1nc(NC(=O)c2csc3ccccc23)sc1C | 36.6 | 33.6 | 28.1* | 15.0 | 27.0 | 23.9
CC1CCCN(c2nc(-c3cccnc3)nc3scc(-c4ccccc4)c23)C1 (stereo unspecified) | 21.2 | -3.3 | 11.6* | -4.7 | 43.7 | 55.9
C[n+]1c2n(c3ccccc31)N=C(c1ccc(-c3ccccc3)cc1)CS2 | 47.0 | 39.5 | -1.2 | 35.7 | 60.3* | 108.2*
O=C(COC(=O)CCSc1ccccc1Cl)Nc1ccc(F)cc1F | 71.8* | 1.0 | -12.0 | -12.7 | -6.2 | .
CC(=O)Nc1ccc(S(=O)(=O)N2CCC(NC(=O)C(Cc3ccccc3F)NC(C)=O)CC2)cc1 (stereo unspecified) | . | . | -0.2 | . | -8.1 | .
O=c1c2ccccc2nc(-c2ccccc2)n1Cc1ccc(Cl)cc1 | 11.0 | 39.9 | -1.3 | -5.7 | 7.9 | 1.0
COc1ccc(CCN=C(N)NS(=O)(=O)c2cc(F)ccc2F)cc1 | . | 7.0 | 3.8 | 14.9 | 3.8 | -0.7
O=C(CSc1nnc(-c2ccc(F)cc2)o1)Nc1ccc(S(=O)(=O)N2CCCC2)cc1 | 4.1 | 0.4 | -3.9 | 3.6 | 11.6 | -3.6
CCN(CC)CCN(C(=O)c1ccc2c(c1)CCCC2)c1nc2ccc(F)cc2s1 | 65.3 | 17.8 | 0.7 | 7.2 | 54.7* | -1.9
N/C(Cc1ccc(Cl)cc1)=N\OC(=O)c1cccc2ccccc12 | 44.7 | 5.5 | -1.2 | -7.3 | 65.1* | 20.5
CCOC(=O)C1(CCOc2ccccc2)CCN(Cc2cccc3nonc23)CC1 | 44.4 | 38.9 | 2.1 | -32.6 | 57.4* | 8.1
COc1ccc(OC)c(-c2csc(N(CC3CCCO3)C(=O)C3CCCCC3)n2)c1 (stereo unspecified) | -7.4 | 77.9* | 1.5 | 5.9 | 29.3 | 3.1
